Key:
Fibroblast = assay: Incucyte cell viability with human fibroblast; assay type: toxicity, cell-based; details: 10 µM, compound concentration 10 uM; note: filed as whole numbers so only -1 and 0 and 1 occur
U2OS = assay: Multiplex assay against U2OS; assay type: toxicity, cell-based; details: human
Procedure, shortened: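 Live cells carried four stains from seeding: Hoechst33342, BioTracker Green Microtubule Cytoskeleton Dye, MitoTracker Red and Annexin V Alexa Fluor 680. They were imaged on a CQ1 microscope at 37°C and 5% CO2 after compound addition. Using CellPathfinder machine-learning gating, cells were split into Hoechst high-intensity objects or normal cells, normal cells into healthy, pyknosed or fragmented nuclei, and pyknosed cells into mitotic or apoptotic; tubulin, mitochondrial-mass and membrane-permeability phenotypes are per cents of healthy-nucleus cells.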

[1] = 12 h, 1 µM, compound concentration 1 uM, replicate 1
[2] = 12 h, 1 µM, compound concentration 1 uM, replicate 2
[3] = 12 h, 10 µM, compound concentration 10 uM, replicate 1
[4] = 12 h, 10 µM, compound concentration 10 uM, replicate 2
[5] = 24 h, 1 µM, compound concentration 1 uM, replicate 1
[6] = 24 h, 1 µM, compound concentration 1 uM, replicate 2
[7] = 24 h, 10 µM, compound concentration 10 uM, replicate 1
[8] = 24 h, 10 µM, compound concentration 10 uM, replicate 2
[9] = 48 h, 1 µM, compound concentration 1 uM, replicate 1
[10] = 48 h, 1 µM, compound concentration 1 uM, replicate 2
[11] = 48 h, 10 µM, compound concentration 10 uM, replicate 1
[12] = 48 h, 10 µM, compound concentration 10 uM, replicate 2

CC(Cc1ccc(O)c(O)c1)C(C)Cc1ccc(O)c(O)c1 (stereo not drawn) [NORDIHYDROGUAIARETIC ACID]
Growth Rate (Fibroblast; 0 h, replicate number 1, timepoint 0 hours): 0 | Growth Rate (Fibroblast; 6 h, replicate number 1, timepoint 6 hours): 0 | Growth Rate (Fibroblast; 12 h, replicate number 1, timepoint 12 hours): 0 | Growth Rate (Fibroblast; 18 h, replicate number 1, timepoint 18 hours): 0 | Growth Rate (Fibroblast; 24 h, replicate number 1, timepoint 24 hours): 0 | Population Apoptotic (%) (U2OS; [1]): 64% | Population Fragmented Nuclei (%) (U2OS; [1]): 11% | Population Healthy Nuclei (%) (U2OS; [1]): 75% | Population Hoechst High Intensity Objects (%) (U2OS; [1]): 8% | Population Membrane Permeable-Phenotype (%) (U2OS; [1]): 3% | Population Mitochondria Different-Phenotype (%) (U2OS; [1]): 8% | Population Mitotic Cells (%) (U2OS; [1]): 35% | Population Normal (%) (U2OS; [1]): 91% | Population Pyknosed Nuclei (%) (U2OS; [1]): 12% | Population Tubulin-Different-Phenotype (%) (U2OS; [1]): 10% | Population Apoptotic (%) (U2OS; [2]): 0% | Population Fragmented Nuclei (%) (U2OS; [2]): 3% | Population Healthy Nuclei (%) (U2OS; [2]): 93% | Population Hoechst High Intensity Objects (%) (U2OS; [2]): 15% | Population Membrane Permeable-Phenotype (%) (U2OS; [2]): 0% | Population Mitochondria Different-Phenotype (%) (U2OS; [2]): 1% | Population Mitotic Cells (%) (U2OS; [2]): 100% | Population Normal (%) (U2OS; [2]): 84% | Population Pyknosed Nuclei (%) (U2OS; [2]): 3% | Population Tubulin-Different-Phenotype (%) (U2OS; [2]): 25% | Population Apoptotic (%) (U2OS; [3]): 35% | Population Fragmented Nuclei (%) (U2OS; [3]): 19% | Population Healthy Nuclei (%) (U2OS; [3]): 64% | Population Hoechst High Intensity Objects (%) (U2OS; [3]): 14% | Population Membrane Permeable-Phenotype (%) (U2OS; [3]): 7% | Population Mitochondria Different-Phenotype (%) (U2OS; [3]): 12% | Population Mitotic Cells (%) (U2OS; [3]): 64% | Population Normal (%) (U2OS; [3]): 85% | Population Pyknosed Nuclei (%) (U2OS; [3]): 16% | Population Tubulin-Different-Phenotype (%) (U2OS; [3]): 30% | Population Apoptotic (%) (U2OS; [4]): 0% | Population Fragmented Nuclei (%) (U2OS; [4]): 2% | Population Healthy Nuclei (%) (U2OS; [4]): 91% | Population Hoechst High Intensity Objects (%) (U2OS; [4]): 6% | Population Membrane Permeable-Phenotype (%) (U2OS; [4]): 2% | Population Mitochondria Different-Phenotype (%) (U2OS; [4]): 10% | Population Mitotic Cells (%) (U2OS; [4]): 100% | Population Normal (%) (U2OS; [4]): 93% | Population Pyknosed Nuclei (%) (U2OS; [4]): 5% | Population Tubulin-Different-Phenotype (%) (U2OS; [4]): 38% | Population Apoptotic (%) (U2OS; [5]): 45% | Population Fragmented Nuclei (%) (U2OS; [5]): 12% | Population Healthy Nuclei (%) (U2OS; [5]): 78% | Population Hoechst High Intensity Objects (%) (U2OS; [5]): 7% | Population Membrane Permeable-Phenotype (%) (U2OS; [5]): 4% | Population Mitochondria Different-Phenotype (%) (U2OS; [5]): 7% | Population Mitotic Cells (%) (U2OS; [5]): 54% | Population Normal (%) (U2OS; [5]): 92% | Population Pyknosed Nuclei (%) (U2OS; [5]): 8% | Population Tubulin-Different-Phenotype (%) (U2OS; [5]): 11% | Population Apoptotic (%) (U2OS; [6]): 0% | Population Fragmented Nuclei (%) (U2OS; [6]): 2% | Population Healthy Nuclei (%) (U2OS; [6]): 94% | Population Membrane Permeable-Phenotype (%) (U2OS; [6]): 0% | Population Mitochondria Different-Phenotype (%) (U2OS; [6]): 8% | Population Mitotic Cells (%) (U2OS; [6]): 100% | Population Pyknosed Nuclei (%) (U2OS; [6]): 2% | Population Tubulin-Different-Phenotype (%) (U2OS; [6]): 23% | Population Apoptotic (%) (U2OS; [7]): 61% | Population Fragmented Nuclei (%) (U2OS; [7]): 18% | Population Healthy Nuclei (%) (U2OS; [7]): 68% | Population Hoechst High Intensity Objects (%) (U2OS; [7]): 14% | Population Membrane Permeable-Phenotype (%) (U2OS; [7]): 10% | Population Mitochondria Different-Phenotype (%) (U2OS; [7]): 15% | Population Mitotic Cells (%) (U2OS; [7]): 38% | Population Normal (%) (U2OS; [7]): 85% | Population Pyknosed Nuclei (%) (U2OS; [7]): 12% | Population Tubulin-Different-Phenotype (%) (U2OS; [7]): 59% | Population Apoptotic (%) (U2OS; [8]): 16% | Population Fragmented Nuclei (%) (U2OS; [8]): 2% | Population Healthy Nuclei (%) (U2OS; [8]): 90% | Population Hoechst High Intensity Objects (%) (U2OS; [8]): 5% | Population Membrane Permeable-Phenotype (%) (U2OS; [8]): 1% | Population Mitochondria Different-Phenotype (%) (U2OS; [8]): 9% | Population Mitotic Cells (%) (U2OS; [8]): 83% | Population Normal (%) (U2OS; [8]): 94% | Population Pyknosed Nuclei (%) (U2OS; [8]): 7% | Population Tubulin-Different-Phenotype (%) (U2OS; [8]): 61% | Population Apoptotic (%) (U2OS; [9]): 43% | Population Fragmented Nuclei (%) (U2OS; [9]): 9% | Population Healthy Nuclei (%) (U2OS; [9]): 81% | Population Hoechst High Intensity Objects (%) (U2OS; [9]): 2% | Population Membrane Permeable-Phenotype (%) (U2OS; [9]): 2% | Population Mitochondria Different-Phenotype (%) (U2OS; [9]): 18% | Population Mitotic Cells (%) (U2OS; [9]): 56% | Population Normal (%) (U2OS; [9]): 97% | Population Pyknosed Nuclei (%) (U2OS; [9]): 8% | Population Tubulin-Different-Phenotype (%) (U2OS; [9]): 14% | Population Apoptotic (%) (U2OS; [10]): 20% | Population Fragmented Nuclei (%) (U2OS; [10]): 8% | Population Healthy Nuclei (%) (U2OS; [10]): 86% | Population Hoechst High Intensity Objects (%) (U2OS; [10]): 6% | Population Membrane Permeable-Phenotype (%) (U2OS; [10]): 4% | Population Mitochondria Different-Phenotype (%) (U2OS; [10]): 9% | Population Mitotic Cells (%) (U2OS; [10]): 80% | Population Normal (%) (U2OS; [10]): 93% | Population Pyknosed Nuclei (%) (U2OS; [10]): 5% | Population Tubulin-Different-Phenotype (%) (U2OS; [10]): 30% | Population Apoptotic (%) (U2OS; [11]): 72% | Population Fragmented Nuclei (%) (U2OS; [11]): 15% | Population Healthy Nuclei (%) (U2OS; [11]): 74% | Population Hoechst High Intensity Objects (%) (U2OS; [11]): 9% | Population Membrane Permeable-Phenotype (%) (U2OS; [11]): 6% | Population Mitochondria Different-Phenotype (%) (U2OS; [11]): 18% | Population Mitotic Cells (%) (U2OS; [11]): 27% | Population Normal (%) (U2OS; [11]): 90% | Population Pyknosed Nuclei (%) (U2OS; [11]): 9% | Population Tubulin-Different-Phenotype (%) (U2OS; [11]): 76% | Population Apoptotic (%) (U2OS; [12]): 66% | Population Fragmented Nuclei (%) (U2OS; [12]): 1% | Population Healthy Nuclei (%) (U2OS; [12]): 92% | Population Hoechst High Intensity Objects (%) (U2OS; [12]): 6% | Population Membrane Permeable-Phenotype (%) (U2OS; [12]): 4% | Population Mitochondria Different-Phenotype (%) (U2OS; [12]): 16% | Population Mitotic Cells (%) (U2OS; [12]): 33% | Population Normal (%) (U2OS; [12]): 93% | Population Pyknosed Nuclei (%) (U2OS; [12]): 6% | Population Tubulin-Different-Phenotype (%) (U2OS; [12]): 77%

From ChEMBL document CHEMBL4689842, “EUbOPEN Chemogenomics Library wave 1” (2021)
